Source: article PMC10403215 (Science Advances, 2023)
Values after ≈ are worked out from the molar mass of the structure shown. One block for each compound: values may come before it.

Tests used:
[1] = system: stationary phase S. aureus Newman cells; assay: Stationary-phase persister cell killing; format: cell-based, Staphylococcus aureus; settings: 100× or 10× MIC
[2] = system: S. aureus Newman; assay: MIC, broth microdilution; format: cell-based; settings: Staphylococcus aureus
[3] = system: S. aureus RN4220 overexpressing putative target genes; assay: MIC against strains overexpressing putative target proteins; format: cell-based, Staphylococcus aureus; settings: fig. S4A
[4] = system: S. aureus Newman; format: cell-based, Staphylococcus aureus; settings: 40 mM, fig. S4C
[5] = system: S. aureus MRSA strain USA300; assay: Murine epicutaneous infection model; format: in vivo, BALB/c mice
[6] = system: S. aureus Newman; assay: Time-killing assay, exponential culture; format: cell-based, Staphylococcus aureus; settings: control experiment
Procedure, shortened: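 Newman grown in LB at 37°C with shaking to OD600 0.4–0.6, then diluted to 1 × 10⁶ CFU/ml in LB containing various concentrations of test compound, with vancomycin as comparator. Incubated at 37°C with shaking. Serial dilutions plated on LB agar at set time points for CFU/ml. Duplicate, three independent experiments.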

[7] = system: MRSA USA300 preformed biofilm; assay: Preformed biofilm eradication, crystal violet; format: cell-based, Staphylococcus aureus; settings: control
Procedure, shortened: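 Eradication of preformed USA300 biofilms by test compound was quantified by crystal violet staining after washing. Three independent experiments, triplicate runs per concentration.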

[8] = system: S. aureus MRSA strain USA300; assay: MIC, broth microdilution; format: cell-based; settings: Staphylococcus aureus
Procedure, shortened: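 CLSI M07-A10 broth microdilution with twofold serial dilutions of test compound in MH broth. Inoculum was cells grown in MH broth at 37°C with shaking to OD600 0.4–0.6, diluted to ~1 × 10⁵ CFU/ml final. Run in duplicate, three independent experiments.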

[9] = system: S. aureus USA300; assay: Transmission electron microscopy of cell structure; format: cell-based, Staphylococcus aureus; settings: 0.5× MIC, cell lysis within 4 hours

Compound: CC1(C)S[C@@H]2[C@H](NC(=O)Cc3ccccc3)C(=O)N2[C@H]1C(=O)O [Pen, penicillin G]
tolerance of persisters [1]: high level of tolerance | MIC [2]: 0.125 µg/mL (≈ 0.374 µM) | effect of overexpression of each protein on sensitivity [3]: no effect | effect of sole addition of lysine or UDP-GlcNAc on susceptibility [4]: did not affect

Compound: COc1cccc(OC)c1C(=O)N[C@@H]1C(=O)N2[C@@H]1SC(C)(C)[C@@H]2C(=O)O [Met, methicillin]
killing effect compared to the vehicle control ([5]; 3 mg kg^−1): no significant killing effect

Compound: O=C(O)c1cn(C2CC2)c2cc(N3CCNCC3)c(F)cc2c1=O [Cipro, ciprofloxacin]
tolerance of persisters [1]: high level of tolerance

Compound: CN[C@H](CC(C)C)C(=O)N[C@H]1C(=O)N[C@@H](CC(N)=O)C(=O)N[C@H]2C(=O)N[C@H]3C(=O)N[C@H](C(=O)N[C@H](C(=O)O)c4cc(O)cc(O)c4-c4cc3ccc4O)[C@H](O)c3ccc(c(Cl)c3)Oc3cc2cc(c3O[C@@H]2O[C@H](CO)[C@@H](O)[C@H](O)[C@H]2O[C@H]2C[C@](C)(N)[C@H](O)[C@H](C)O2)Oc2ccc(cc2Cl)[C@H]1O [Van, vancomycin]
killing speed compared with ChryA [6]: much slower killing | antibiofilm ability [7]: no antibiofilm ability

MIC [8]: 0.031 µg/mL (≈ 0.06 µM)
Compound: CC(=O)O[C@H]1C[C@@]2(C)[C@@H](C[C@@H](O)[C@H]3[C@@]4(C)CC[C@@H](O)[C@@H](C)[C@@H]4CC[C@@]32C)/C1=C(\CCC=C(C)C)C(=O)O [fusidic acid]
effectiveness, ChryA versus fusidic acid ([5]; bacterial colonization of wounds on Day 16, fig. S3): less effectiveness compared to the low dose of ChryA

MIC [8]: 4 µg/mL (≈ 29 µM)
Compound: C[C@@H]1O[C@@H]1P(=O)(O)O [fosfomycin]
cell wall integrity (TEM) [9]: severely impaired
